Structures are written as SMILES. Bounds are passed on as bounds.

In data set [1] the target is Metabotropic glutamate receptor 8 (Homo sapiens, UniProt O00222). Briefly: Agonist activity at mGlu8 receptor (unknown origin) expressed in human Flp-In-T-REx-293 cells by luciferase based GloSensor cAMP Assay. It is filed as functional, cell-based, HEK293. The method in brief: (§1)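 Tetracycline-inducible Flp-In T-REx-293 cells stably carrying mGluR4, mGluR6 or mGluR8, grown in DMEM with 10% FBS, hygromycin B and blasticidin at 37 °C, 5% CO2. Gi/o-coupled receptor activation read as intracellular cAMP change by split-luciferase GloSensor biosensor. EC50 from four-parameter logistic fit of concentration–response curves; each assay run at least three times.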

In data set [2] the target is Metabotropic glutamate receptor 6 (Homo sapiens, UniProt O15303). The data set can be described thus: Agonist activity at mGlu6 receptor (unknown origin) expressed in human Flp-In-T-REx-293 cells by luciferase based GloSensor cAMP Assay. It is filed as functional, cell-based, HEK293. The method in brief:
as §1

Data set [3] addresses Metabotropic glutamate receptor 5 (Homo sapiens, UniProt P41594). The data set can be described thus: Agonist activity at mGlu5 receptor (unknown origin) expressed in human Flp-In-T-REx-293 cells by Ca2+ mobilization assay. On the technique in general: Calcium assays in cells follow changes in intracellular calcium, usually with a dye or a luminescent sensor.
Data set [4] deals with Metabotropic glutamate receptor 4 (Homo sapiens, UniProt Q14833). The data set can be described thus: Agonist activity at mGlu4 receptor (unknown origin) expressed in human Flp-In-T-REx-293 cells by luciferase based GloSensor cAMP Assay. It is filed as functional, cell-based, HEK293. In a few lines: as §1
Data set [5] has as its target Metabotropic glutamate receptor 1 (Homo sapiens, UniProt Q13255). The data set can be described thus: Agonist activity at mGlu1 receptor (unknown origin) expressed in human Flp-In-T-REx-293 cells by Ca2+ mobilization assay.
The nature of data set [6]: in vivo. The settings on record: cynomolgus monkey, plasma.
The nature of data set [7]: Unbound fraction in cynomolgus monkey plasma measured upto 140 mins by ultracentrifugation.
A short description of data set [8]: in vivo. The note with it: cynomolgus monkey, whole blood and plasma.

Sequence of Metabotropic glutamate receptor 1 (Q13255 whole entry): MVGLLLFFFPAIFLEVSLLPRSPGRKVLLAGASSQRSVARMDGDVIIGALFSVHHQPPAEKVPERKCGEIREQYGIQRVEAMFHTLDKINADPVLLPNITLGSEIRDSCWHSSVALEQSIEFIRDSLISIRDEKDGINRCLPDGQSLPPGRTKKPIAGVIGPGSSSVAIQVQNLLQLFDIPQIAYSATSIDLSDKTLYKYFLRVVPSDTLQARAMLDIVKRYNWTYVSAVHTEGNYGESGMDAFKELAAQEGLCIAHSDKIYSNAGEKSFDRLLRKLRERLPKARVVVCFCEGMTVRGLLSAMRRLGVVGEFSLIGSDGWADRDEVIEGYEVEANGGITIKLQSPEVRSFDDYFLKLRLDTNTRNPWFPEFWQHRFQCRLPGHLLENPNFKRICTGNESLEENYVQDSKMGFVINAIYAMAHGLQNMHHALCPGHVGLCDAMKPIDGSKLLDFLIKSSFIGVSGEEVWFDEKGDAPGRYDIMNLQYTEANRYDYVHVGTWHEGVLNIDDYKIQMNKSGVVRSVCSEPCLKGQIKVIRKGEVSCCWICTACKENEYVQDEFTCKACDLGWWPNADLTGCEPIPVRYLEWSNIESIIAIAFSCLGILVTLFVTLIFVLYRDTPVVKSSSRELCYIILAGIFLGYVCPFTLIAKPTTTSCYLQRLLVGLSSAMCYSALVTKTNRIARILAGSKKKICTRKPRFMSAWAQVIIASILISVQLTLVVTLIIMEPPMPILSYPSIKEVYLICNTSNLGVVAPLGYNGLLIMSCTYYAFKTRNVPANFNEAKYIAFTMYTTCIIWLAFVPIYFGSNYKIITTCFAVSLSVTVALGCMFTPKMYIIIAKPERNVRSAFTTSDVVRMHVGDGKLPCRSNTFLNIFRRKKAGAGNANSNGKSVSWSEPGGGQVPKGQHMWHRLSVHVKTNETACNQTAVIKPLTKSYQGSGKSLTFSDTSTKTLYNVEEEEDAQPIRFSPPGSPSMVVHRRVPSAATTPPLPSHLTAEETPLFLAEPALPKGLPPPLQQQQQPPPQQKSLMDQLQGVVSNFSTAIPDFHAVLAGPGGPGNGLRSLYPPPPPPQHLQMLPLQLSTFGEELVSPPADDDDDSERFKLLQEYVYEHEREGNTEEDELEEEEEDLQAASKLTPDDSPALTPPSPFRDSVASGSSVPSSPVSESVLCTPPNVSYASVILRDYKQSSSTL
Sequence of Metabotropic glutamate receptor 6 (O15303 whole entry): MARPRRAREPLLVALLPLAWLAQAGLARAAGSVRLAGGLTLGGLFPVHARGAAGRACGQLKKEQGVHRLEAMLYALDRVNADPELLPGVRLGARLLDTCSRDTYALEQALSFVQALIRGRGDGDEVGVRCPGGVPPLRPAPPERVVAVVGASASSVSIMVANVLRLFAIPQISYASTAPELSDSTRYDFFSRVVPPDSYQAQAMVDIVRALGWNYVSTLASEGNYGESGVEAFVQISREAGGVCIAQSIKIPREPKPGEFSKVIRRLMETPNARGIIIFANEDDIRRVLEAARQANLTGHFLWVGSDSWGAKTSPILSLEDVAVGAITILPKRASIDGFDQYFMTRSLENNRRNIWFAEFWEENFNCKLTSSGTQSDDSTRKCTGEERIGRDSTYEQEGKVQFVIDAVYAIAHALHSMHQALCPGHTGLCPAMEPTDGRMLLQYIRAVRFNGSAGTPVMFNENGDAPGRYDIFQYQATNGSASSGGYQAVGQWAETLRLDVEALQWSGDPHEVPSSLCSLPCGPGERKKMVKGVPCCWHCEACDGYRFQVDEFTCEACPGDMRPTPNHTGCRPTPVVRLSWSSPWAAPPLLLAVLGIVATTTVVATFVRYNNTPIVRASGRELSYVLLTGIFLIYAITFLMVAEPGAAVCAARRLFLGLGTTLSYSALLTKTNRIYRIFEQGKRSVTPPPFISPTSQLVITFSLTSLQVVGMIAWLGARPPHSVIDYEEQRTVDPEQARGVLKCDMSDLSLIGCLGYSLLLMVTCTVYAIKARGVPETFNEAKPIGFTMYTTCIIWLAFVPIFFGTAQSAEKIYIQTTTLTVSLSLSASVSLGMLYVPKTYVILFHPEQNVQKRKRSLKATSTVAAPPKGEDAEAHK
Sequence of Metabotropic glutamate receptor 5 (P41594 whole entry): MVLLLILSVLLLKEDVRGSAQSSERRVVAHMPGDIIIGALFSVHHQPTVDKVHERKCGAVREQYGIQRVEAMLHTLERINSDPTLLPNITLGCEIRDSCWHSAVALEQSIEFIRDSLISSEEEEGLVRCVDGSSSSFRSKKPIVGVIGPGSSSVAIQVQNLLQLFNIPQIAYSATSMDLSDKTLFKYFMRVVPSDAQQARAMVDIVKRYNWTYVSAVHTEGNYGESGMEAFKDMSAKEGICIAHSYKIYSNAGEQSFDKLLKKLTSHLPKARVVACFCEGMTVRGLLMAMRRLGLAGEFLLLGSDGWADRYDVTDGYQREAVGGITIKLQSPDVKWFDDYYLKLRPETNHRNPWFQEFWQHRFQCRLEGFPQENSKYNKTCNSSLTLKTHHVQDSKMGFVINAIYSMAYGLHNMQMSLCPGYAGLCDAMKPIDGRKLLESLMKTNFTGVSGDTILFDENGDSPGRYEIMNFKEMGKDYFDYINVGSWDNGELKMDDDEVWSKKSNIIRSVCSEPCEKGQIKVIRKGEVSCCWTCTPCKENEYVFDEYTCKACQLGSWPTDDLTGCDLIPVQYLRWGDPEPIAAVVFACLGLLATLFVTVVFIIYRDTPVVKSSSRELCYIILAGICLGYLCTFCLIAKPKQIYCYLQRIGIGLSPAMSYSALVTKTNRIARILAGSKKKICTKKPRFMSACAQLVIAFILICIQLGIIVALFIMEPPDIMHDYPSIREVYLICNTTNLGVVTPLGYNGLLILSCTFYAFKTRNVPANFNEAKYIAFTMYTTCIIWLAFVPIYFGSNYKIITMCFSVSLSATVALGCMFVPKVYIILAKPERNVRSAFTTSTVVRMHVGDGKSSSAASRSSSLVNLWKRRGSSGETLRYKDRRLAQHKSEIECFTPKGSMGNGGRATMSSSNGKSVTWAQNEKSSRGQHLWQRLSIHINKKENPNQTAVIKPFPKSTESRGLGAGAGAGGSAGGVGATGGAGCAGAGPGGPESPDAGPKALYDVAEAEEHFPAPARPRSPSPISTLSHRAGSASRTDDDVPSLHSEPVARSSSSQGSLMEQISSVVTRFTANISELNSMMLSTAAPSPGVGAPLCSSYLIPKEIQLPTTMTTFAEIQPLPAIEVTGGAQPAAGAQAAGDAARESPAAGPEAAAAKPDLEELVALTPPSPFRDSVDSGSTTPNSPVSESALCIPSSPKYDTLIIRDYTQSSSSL
Sequence of Metabotropic glutamate receptor 8 (O00222 whole entry): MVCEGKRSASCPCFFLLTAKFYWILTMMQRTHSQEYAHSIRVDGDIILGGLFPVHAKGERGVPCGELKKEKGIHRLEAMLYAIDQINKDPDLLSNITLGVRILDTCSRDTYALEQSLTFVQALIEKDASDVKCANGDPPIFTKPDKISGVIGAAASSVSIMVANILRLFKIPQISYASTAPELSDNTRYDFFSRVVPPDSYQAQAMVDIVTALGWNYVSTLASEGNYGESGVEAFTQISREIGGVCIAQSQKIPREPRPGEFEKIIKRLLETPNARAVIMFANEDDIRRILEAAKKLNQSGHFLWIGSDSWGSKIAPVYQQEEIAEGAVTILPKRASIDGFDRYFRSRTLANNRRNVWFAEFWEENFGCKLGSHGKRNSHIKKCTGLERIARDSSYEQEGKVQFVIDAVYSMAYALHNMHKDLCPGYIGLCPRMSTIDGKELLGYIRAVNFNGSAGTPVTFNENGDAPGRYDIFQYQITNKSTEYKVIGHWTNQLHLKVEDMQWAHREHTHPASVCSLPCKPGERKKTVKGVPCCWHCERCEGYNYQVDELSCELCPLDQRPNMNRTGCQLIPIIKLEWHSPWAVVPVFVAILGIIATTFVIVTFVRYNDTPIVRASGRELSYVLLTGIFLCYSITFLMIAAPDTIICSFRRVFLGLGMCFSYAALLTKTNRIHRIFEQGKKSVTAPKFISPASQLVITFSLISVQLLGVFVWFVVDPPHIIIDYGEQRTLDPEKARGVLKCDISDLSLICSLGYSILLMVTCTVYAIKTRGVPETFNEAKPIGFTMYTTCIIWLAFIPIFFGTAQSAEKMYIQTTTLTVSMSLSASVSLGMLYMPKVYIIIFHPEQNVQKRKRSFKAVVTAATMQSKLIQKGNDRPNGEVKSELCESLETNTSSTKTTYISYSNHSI
Sequence of Metabotropic glutamate receptor 4 (Q14833 whole entry): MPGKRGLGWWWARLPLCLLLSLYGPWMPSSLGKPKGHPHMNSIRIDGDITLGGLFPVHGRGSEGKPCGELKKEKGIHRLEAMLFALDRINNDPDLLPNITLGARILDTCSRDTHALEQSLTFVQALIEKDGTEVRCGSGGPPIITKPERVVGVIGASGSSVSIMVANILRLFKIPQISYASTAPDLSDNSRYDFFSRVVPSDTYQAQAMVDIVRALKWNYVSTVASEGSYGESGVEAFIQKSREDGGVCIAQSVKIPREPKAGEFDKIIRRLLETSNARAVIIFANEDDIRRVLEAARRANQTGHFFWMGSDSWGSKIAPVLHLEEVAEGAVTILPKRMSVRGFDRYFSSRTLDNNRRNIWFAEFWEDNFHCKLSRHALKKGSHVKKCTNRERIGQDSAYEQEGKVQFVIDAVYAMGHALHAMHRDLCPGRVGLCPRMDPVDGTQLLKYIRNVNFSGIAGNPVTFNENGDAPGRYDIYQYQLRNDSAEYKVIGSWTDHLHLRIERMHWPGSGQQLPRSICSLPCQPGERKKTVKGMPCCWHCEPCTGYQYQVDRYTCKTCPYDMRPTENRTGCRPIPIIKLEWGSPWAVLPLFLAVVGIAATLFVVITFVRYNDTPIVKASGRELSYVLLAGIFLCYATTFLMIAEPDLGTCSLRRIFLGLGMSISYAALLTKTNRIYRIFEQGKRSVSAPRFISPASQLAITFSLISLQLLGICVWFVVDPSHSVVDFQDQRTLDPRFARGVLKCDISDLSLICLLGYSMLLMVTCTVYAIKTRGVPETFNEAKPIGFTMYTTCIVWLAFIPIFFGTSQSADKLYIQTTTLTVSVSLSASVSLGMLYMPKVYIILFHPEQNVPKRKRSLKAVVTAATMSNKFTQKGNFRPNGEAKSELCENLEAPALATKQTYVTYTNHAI

For orientation: EC50 means the midpoint of the concentration-response curve. For the molecule `Fc1ccc(N2CCN(Cc3cc(C(F)(F)F)cn4c(CC5CC5)nnc34)CC2)c(F)c1`, the EC50 in data set [1], in data set [2], in data set [3], in data set [4] and in data set [5] was over 10 µM in each case.
As for `Fc1ccccc1N1CCN(Cc2ccn3c(CC4CC4)nnc3c2C(F)(F)F)CC1`, the half-maximal effective concentration (EC50) in data set [1], in data set [2], in data set [3], in data set [4] and in data set [5] was over 10 µM throughout.
`O=C(c1cnc2c(cnn2CC2CC2)c1C(F)(F)F)N1CCN(c2ccc(F)cc2F)CC1`: the EC50 in data set [1], in data set [2], in data set [3], in data set [4] and in data set [5] was over 1 µM throughout.
For orientation: amount remaining means what is left of the initial amount, in per cent. One may read the fraction unbound as free concentration divided by total concentration. For `FC(F)(F)c1c(CN2CCC(c3ccc([18F])cc3Cl)CC2)ccn2c(CC3CC3)nnc12`, in data set [6], the fraction remaining at 1.5 h is 49.3%. Besides, the unbound share (fraction unbound) at 2.333 h in data set [7] amounted to 0.12. Also, the blood plasma ratio at 11 min in data set [8] was 1.12.
For the molecule `Fc1ccc(N2CCN(Cc3ccn4c(CC5CC5)nnc4c3C(F)(F)F)CC2)c(Cl)c1`, the 50% effective concentration (EC50) in data set [1], in data set [2], in data set [3], in data set [4] and in data set [5] was over 10 µM throughout.
As for `Fc1cc(Cl)ccc1N1CCN(Cc2ccn3c(CC4CC4)nnc3c2C(F)(F)F)CC1`, the 50% effective concentration (EC50) in data set [1], in data set [2], in data set [3], in data set [4] and in data set [5] was over 10 µM each time.

For the origin of these results see ChEMBL document CHEMBL5143735, “Design, Synthesis, and Characterization of [18F]mG2P026 as a High-Contrast PET Imaging Ligand for Metabotropic Glutamate Receptor 2” (J Med Chem, 2022).
